The target of series [1] is T1, Protein deacetylase HDAC6 (Homo sapiens, UniProt Q9UBN7).
T1 sequence (Q9UBN7 whole entry): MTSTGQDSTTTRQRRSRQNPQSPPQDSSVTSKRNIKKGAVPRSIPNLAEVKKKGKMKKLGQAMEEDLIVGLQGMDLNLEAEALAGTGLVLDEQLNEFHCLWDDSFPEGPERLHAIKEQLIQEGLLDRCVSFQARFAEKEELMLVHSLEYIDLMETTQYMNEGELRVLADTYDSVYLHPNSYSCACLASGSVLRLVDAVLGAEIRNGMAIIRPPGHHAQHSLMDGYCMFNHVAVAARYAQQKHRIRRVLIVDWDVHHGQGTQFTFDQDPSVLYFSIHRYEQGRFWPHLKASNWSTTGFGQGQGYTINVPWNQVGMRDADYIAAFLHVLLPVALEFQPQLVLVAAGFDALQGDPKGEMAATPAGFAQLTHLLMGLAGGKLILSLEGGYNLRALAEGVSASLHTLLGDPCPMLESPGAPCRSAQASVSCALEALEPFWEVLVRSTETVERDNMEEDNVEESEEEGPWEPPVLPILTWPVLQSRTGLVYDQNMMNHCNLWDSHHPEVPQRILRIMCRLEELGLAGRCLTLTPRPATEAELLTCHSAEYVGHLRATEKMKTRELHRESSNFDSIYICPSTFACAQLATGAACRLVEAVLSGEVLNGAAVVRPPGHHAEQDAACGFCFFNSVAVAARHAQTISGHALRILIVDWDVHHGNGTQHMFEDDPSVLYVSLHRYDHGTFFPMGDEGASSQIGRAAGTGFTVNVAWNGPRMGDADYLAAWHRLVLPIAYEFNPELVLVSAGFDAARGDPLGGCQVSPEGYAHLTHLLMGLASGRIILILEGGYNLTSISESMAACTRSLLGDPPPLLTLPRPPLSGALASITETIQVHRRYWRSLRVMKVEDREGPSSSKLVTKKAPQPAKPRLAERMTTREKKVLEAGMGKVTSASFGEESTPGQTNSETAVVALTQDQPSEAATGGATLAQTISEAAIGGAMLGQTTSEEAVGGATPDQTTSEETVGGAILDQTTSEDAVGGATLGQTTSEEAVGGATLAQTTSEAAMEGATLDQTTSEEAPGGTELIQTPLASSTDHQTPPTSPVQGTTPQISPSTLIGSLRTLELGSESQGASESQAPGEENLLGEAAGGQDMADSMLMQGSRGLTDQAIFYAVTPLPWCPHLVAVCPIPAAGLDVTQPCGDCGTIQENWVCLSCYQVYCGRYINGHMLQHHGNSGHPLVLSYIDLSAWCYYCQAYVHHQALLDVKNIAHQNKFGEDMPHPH
Put plainly: Inhibition of human recombinant HDAC6 expressed in Baculovirus infected Sf9 cells using Ac-Leu-Gly-Lys(Ac)-AMC as substrate preincubated for 5 mins followed by substrate addition measured after 30 mins by fluorescence assay.

Series [2] in a line: Terminal half life in Sprague-Dawley rat at 2 mg/kg, ip. The following applies: in vivo, read-out: beta t1/2 (converted). Type of series: ADME, organism-based. The procedure, abridged: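 Sprague-Dawley rats given a single ip dose of 2 mg/kg. Plasma concentration–time profile used to derive terminal half-life, Cmax, plasma clearance and Vss.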
The test system of series [3] is HCT-116. Put plainly: Induction of autophagy in human HCT116 cells assessed as increase in LC3-2 level at 5 uM after 48 to 72 hrs by Western blot analysis. In kind it is functional, cell-based. The procedure, abridged:
(§1)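 HCT116 cells exposed to 5 μM for 24, 48 and 72 h; DMSO control. Lysed in RIPA on ice, cleared 12000 × g. 30 μg protein per lane on SDS-PAGE, transferred to PVDF, blocked in 5% BSA. Probed overnight at 4 °C for LC3-II and P-62, then secondary antibody 1.5 h. Infrared imaging detection with quantification.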

For series [4], the species on record is Homo sapiens. Put plainly: Inhibition of HDAC in human HCT116 cells assessed as increase in acetylated histone H3 level after 24 hrs by Western blot analysis. Type of series: cell-based. The procedure, abridged:
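HCT116 cells treated at 1 and 5 μM for 24 h; DMSO-volume control. PBS-washed, RIPA-lysed on ice 30 min, centrifuged 12000 × g 15 min at 4 °C. 30 μg protein separated by SDS-PAGE, blotted to PVDF, blocked 5% BSA 2 h. Incubated with acetyl-histone H3 or H4 primary antibody overnight at 4 °C, then secondary antibody; infrared imaging.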

Series [5] has as its system HCT-116. Put plainly: Cell cycle arrest in human HCT116 cells assessed as accumulation at G2 phase at 1 uM after 48 hrs by propidium iodide staining based flow cytometry (reference value: 5%). In kind it is functional.
The target in series [6] is Nicotinamide phosphoribosyltransferase (Homo sapiens, UniProt P43490). Put plainly: Inhibition of human recombinant NAMPT using NAM as substrate preincubated for 5 mins followed by substrate addition measured after 15 mins by fluorescence assay.
The test system of series [7] is HCT-116. Put plainly: Induction of autophagy in human HCT116 cells assessed as decrease in P-62 level at 5 uM after 24 to 72 hrs by Western blot analysis. Type of series: functional, cell-based. The method, boiled down: as §1
A general note: A western blot detects proteins with antibodies after separation by electrophoresis.

Each structure is given as a SMILES string. Activity calls are given as the source filed them. The calls are words filed in the database; no cut-off is given here. A value given as a limit tells only on which side of the number the result lay.

Chain of Nicotinamide phosphoribosyltransferase (P43490 whole entry): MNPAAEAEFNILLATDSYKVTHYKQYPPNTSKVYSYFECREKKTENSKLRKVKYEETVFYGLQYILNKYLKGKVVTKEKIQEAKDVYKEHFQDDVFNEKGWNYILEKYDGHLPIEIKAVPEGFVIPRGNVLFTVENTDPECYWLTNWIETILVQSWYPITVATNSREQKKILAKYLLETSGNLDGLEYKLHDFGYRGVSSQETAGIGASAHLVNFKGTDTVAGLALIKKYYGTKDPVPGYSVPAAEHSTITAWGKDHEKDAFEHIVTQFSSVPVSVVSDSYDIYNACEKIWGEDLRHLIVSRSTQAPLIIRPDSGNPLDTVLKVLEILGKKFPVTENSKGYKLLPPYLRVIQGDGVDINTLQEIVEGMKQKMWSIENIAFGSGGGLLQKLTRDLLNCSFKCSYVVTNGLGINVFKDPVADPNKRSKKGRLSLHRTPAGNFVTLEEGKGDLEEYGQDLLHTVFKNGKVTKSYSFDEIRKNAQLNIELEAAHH

As usually defined, the IC50 is the concentration that inhibits the measured activity by half. For the compound `Nc1ccccc1NC(=O)c1ccc(Cn2cc(-c3ccc(C(=O)NCc4cccnc4)cc3)nn2)cc1`, the 50% inhibitory concentration (IC50) in series [1] was greater than 100 µM; in series [6], 0.031 µM. For the same compound, the half-life in series [2] is 1.8 h. The outcome in series [3] was inactive. Also, in series [4], the inhibition result is “Active”. In series [5], the Activity was found to be 19%. Besides, the outcome in series [7] was Active.

Values taken from ChEMBL document CHEMBL4017517, “Small Molecule Inhibitors Simultaneously Targeting Cancer Metabolism and Epigenetics: Discovery of Novel Nicotinamide Phosphoribosyltransferase (NAMPT) and Histone Deacetylase (HDAC) Dual Inhibitors” (J Med Chem, 2017).
